Assay [1] relates to A549. Put plainly: Cytotoxicity against human A549 cells assessed as reduction in cell viability resazurin reagent based fluorescent assay. It counts as functional. In a few lines:
(§1)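 Cells seeded at 20,000 per well, attached overnight in experimental medium with 5% FBS at 37 °C, then exposed to varying concentrations of σ2 ligands in 1:9 DMSO/acetone (cisplatin in 0.9% saline) for 24, 48 or 72 h, with re-dosing every 24 h. Matched vehicle controls. Read-out is 0.02% resazurin for 2-3 h, fluorescence ex 560/em 590 nm, viability as % of control. IC50 from non-linear regression of log concentration.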
(In general: The colour change of resazurin is a common sign of viable cells or microbes.)

Assay [2] is described as follows: Displacement of [3H]-DTG from sigma 2 receptor (unknown origin) expressed in HEK293T cell membranes. More on the design: species or system Homo sapiens.
For assay [3], the target named is Sigma non-opioid intracellular receptor 1 (Homo sapiens, UniProt Q99720). Put plainly: Displacement of [3H]-Pentazocine from sigma 1 receptor (unknown origin) expressed in HEK293T cell membranes.
The subject of assay [4] is MIA PaCa-2. Put plainly: Cytotoxicity against human MIAPaCa2 cells assessed as reduction in cell viability resazurin reagent based fluorescent assay. The class given is functional. In a few lines: as §1
The subject of assay [5] is MDA-MB-231. Put plainly: Cytotoxicity against human MDA-MB-231 cells assessed as reduction in cell viability incubated for 48 hrs by resazurin reagent based fluorescent assay. It counts as functional. The conditions noted are these: MDA-MB-231, 48 h. In a few lines:
as §1

Assay [6] has as its system PANC-1. Put plainly: Cytotoxicity against human PANC1 cells assessed as reduction in cell viability resazurin reagent based fluorescent assay. The class given is functional. In a few lines: as §1
For assay [7], the species on record is Homo sapiens. Kind of assay: Selectivity index, ratio of Ki for displacement of [3H]-Pentazocine from sigma 1 receptor (unknown origin) expressed in HEK293T cell membranes to KI for displacement of [3H]-DTG from sigma 2 receptor (unknown origin) expressed in HEK293T cell membranes. In a few lines: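 Sigma-1 and sigma-2 binding was run by the NIMH Psychoactive Drug Screening Program. pKi is the mean of three independent experiments, each done at least in triplicate. The index is the ratio of the two receptor Ki values.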
(In general: Displacement assays read how much labelled ligand stays bound in the presence of the test substance.)

Assay [8] relates to MDA-MB-231. Kind of assay: Cytotoxicity against human MDA-MB-231 cells assessed as reduction in cell viability incubated for 24 hrs by resazurin reagent based fluorescent assay. It counts as functional. The following applies: MDA-MB-231, 24 h. In a few lines: as §1
Assay [9] deals with MDA-MB-231. Kind of assay: Cytotoxicity against human MDA-MB-231 cells assessed as reduction in cell viability incubated for 72 hrs by resazurin reagent based fluorescent assay. It counts as functional. The conditions noted are these: MDA-MB-231, 72 h. In a few lines: as §1
Assay [10] has as its system MCF-10A. Put plainly: Cytotoxicity against human MCF10A cells assessed as reduction in cell viability resazurin reagent based fluorescent assay. In a few lines: as §1
Assay [11] concerns PC-3. Kind of assay: Cytotoxicity against human PC3 cells assessed as reduction in cell viability resazurin reagent based fluorescent assay. The class given is functional. In a few lines: as §1
Assay [12] concerns MDA-MB-468. Kind of assay: Cytotoxicity against human MDA-MB-468 cells assessed as reduction in cell viability resazurin reagent based fluorescent assay. The class given is functional. In a few lines:
as §1

Assay [13] deals with HEK293. Kind of assay: Cytotoxicity against HEK293 cells assessed as reduction in cell viability incubated for 72 hrs by resazurin reagent based fluorescent assay. The conditions noted are these: Homo sapiens, HEK293, 72 h. In a few lines:
as §1

Sequence of Sigma non-opioid intracellular receptor 1 (Q99720 whole entry): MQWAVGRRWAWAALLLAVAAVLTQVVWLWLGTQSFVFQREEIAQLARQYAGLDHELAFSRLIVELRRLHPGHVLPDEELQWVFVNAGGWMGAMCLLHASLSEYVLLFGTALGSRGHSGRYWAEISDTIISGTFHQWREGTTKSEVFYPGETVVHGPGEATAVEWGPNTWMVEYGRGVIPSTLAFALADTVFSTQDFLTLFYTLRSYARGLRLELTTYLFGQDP

Take `O/N=C1/c2ccc(F)cc2CC1CCN1CCCN(c2ccc(Cl)cc2)CC1` (stereo not drawn): the 50% inhibitory concentration (IC50) – broadly, the midpoint of a concentration-inhibition curve – was above 200000 nM in assay [1], 10000 nM in assay [4], 8000 nM in [5] and 76000 nM in [6]. The Ki (usually a measure of affinity in units of concentration, obtained from inhibition or displacement) in [2] stood at 407 nM; in [3], 277 nM. In addition, the pKi (as a rule, the Ki on a negative log10 scale, so that one unit is a factor of ten) in assay [2] turned out to be 6.4. In [7], the Ratio Ki turned out to be 0.7.
In the case of `Fc1ccc2c(c1)CC(CCN1CCCN(c3ccccn3)CC1)C2` (stereo not drawn), the results for the Ki in [2] and in assay [3] were 1.4 nM and 22 nM, respectively. The pKi in assay [2] amounted to 8.85. Further, the Ratio Ki in [7] turned out to be 15.7.
Consider `O=C1C(CCN2CCCN(c3ccc(Cl)cc3)CC2)=Cc2cc(Cl)ccc21`, for which the Ki was 13 nM in [2] and 4.9 nM in assay [3]. In assay [2], this compound showed a pKi of 7.9. Moreover, in assay [7], the Ratio Ki turned out to be 0.4.
`O=C1c2ccc(F)cc2CC1CCN1CCCN(c2ccc(Cl)cn2)CC1` (stereo not drawn): the IC50 in assay [1] was found to be 52000 nM; in assay [4], 42000 nM; in assay [5], 58000 nM; in assay [6] it was 51000 nM. In addition, the Ki was determined as 0.7 nM in [2] and 16 nM in [3]. The pKi in [2] was found to be 9.13. Moreover, the Ratio Ki in assay [7] is 22.9.
Regarding `O=C1c2ccccc2CC1CCN1CCCN(c2ccc(Cl)cc2)CC1` (stereo not drawn), the Ki in [2] turned out to be 4.4 nM; in assay [3] it was 21 nM. In addition, in assay [7], the Ratio Ki is 4.8.
`O=C(CCCN1CCCN(c2ccc(Cl)cc2)CC1)c1ccc(F)cc1`: the 50% inhibitory concentration (IC50) in assay [8] amounted to 36000 nM; in assay [9] it was 15000 nM; in [1] it was 6200 nM; in assay [10], 22000 nM; in assay [11] it was 8200 nM; in [12], 5000 nM. In addition, the IC50 in [4] was 2000 nM; in assay [5] it was 18000 nM; in assay [6], 400 nM.
For the compound `O/N=C(\CCCN1CCCN(c2ccc(Cl)cc2)CC1)c1ccc(F)cc1`, the IC50 in [8] came to 17000 nM; in assay [9] it was 7000 nM; in assay [1], 5800 nM; in assay [10] it was 20000 nM; in assay [11], 6900 nM; in [12], 4000 nM. Further, the concentration for half-maximal inhibition (IC50) in [4] is 1500 nM; in assay [5], 8000 nM; in assay [6] it was 140 nM. The Ki in assay [2] was found to be 3.5 nM; in assay [3], 5.1 nM. Besides, in assay [2], the pKi turned out to be 8.46. For the same compound, the Ratio Ki in [7] is 1.5.
`O=C1c2ccc(Cl)cc2CC1CCN1CCN(c2ccc(Cl)cc2)CC1` (stereo not drawn): in assay [2], affinity was put at a Ki of 18 nM and the pKi stood at 7.74. In [3], the Ki came out at 21 nM. The Ratio Ki in assay [7] came to 1.2.
On the same counts, the results for `O=C1c2ccc(F)cc2CC1CCN1CCCN(c2ccccn2)CC1` (stereo not drawn) are 1.8 nM, 8.75, 44 nM and 24.4.
For `O=C1C(CCN2CCCN(c3ccc(Cl)cc3)CC2)=Cc2cc(F)ccc21` the same measures were 20 nM, 7.7, 78 nM and 3.9.
For `O=C1c2ccc(F)cc2CC1CCN1CCCN(c2ccc(Cl)cc2)CC1` (stereo not drawn), the IC50 in assay [8] was found to be 33600 nM; in assay [9], 20100 nM; in assay [13], 41300 nM; in [5] it was 23500 nM. For the same compound, the Ki in [2] is 0.6 nM; in [3], 63 nM. Further, the pKi in [2] came out at 9.22. For the same compound, the Ratio Ki in assay [7] stood at 105.
In assay [2], `O=C1c2ccc(Cl)cc2CC1CCN1CCCN(c2ccc(Cl)cc2)CC1` (stereo not drawn) had an inhibition constant (Ki) of 19 nM and a pKi of 7.72. This compound also had a Ki in [3] of 26 nM. Also, in assay [7], the Ratio Ki was 1.4.

Source of the values: ChEMBL document CHEMBL4390693, “New analogs of SYA013 as sigma-2 ligands with anticancer activity” (Bioorg Med Chem, 2019).
